Measured values pooled from the literature.
Compare with care: the assays were run in different laboratories.
Target: Casein kinase I isoform gamma-1 (CSNK1G1, Homo sapiens, UniProt Q9HCP0)

Compound	test	setting	quantity	value
CCCCC(=O)Nc1ccc(-c2ccc3ncn(CCC)c(=O)c3c2)cn1	binding, competition with immobilised ligand	0.5 µM	remaining binding	100%
C1=C/COCc2cc(ccc2OCCN2CCCC2)Nc2nccc(n2)-c2cccc(c2)COC/1	cell-free assay	0.1 µM	remaining signal	72%
Cc1cc(O)c(-c2ccc([C@@H](C)CN(C)C)cc2)c2c1[nH]c(=O)c1sccc12	enzyme activity, inhibitor	0.1 µM	inhibition	-2.19%
CN1CCN(C(=O)c2ccc(NC(=O)Nc3ccc(N(C)c4ccnc(Nc5ccc(CS(C)(=O)=O)cc5)n4)cc3)cc2)CC1	binding	1 µM	remaining binding	100%
C=CC(=O)N1CCC[C@@H](n2nc(-c3ccc(Oc4ccccc4)cc3)c3c(N)ncnc32)C1	enzyme activity, inhibitor	1 µM	inhibition	7%
C[C@H]1CC[C@H](n2c3cnccc3c3cnc(Nc4ccc5c(n4)CCN(C(=O)CO)C5)nc32)CC1	cell-free assay	1 µM	remaining signal	100%
C#Cc1cc(-c2cc(Nc3nc(N[C@@H](C)c4ccc(F)cn4)ncc3Cl)n[nH]2)ccc1C=O	enzyme activity, inhibitor	0.2 µM	inhibition	4.78%
CO[C@@H]1[C@H](N(C)C(=O)c2ccccc2)C[C@H]2O[C@]1(C)n1c3ccccc3c3c4c(c5c6ccccc6n2c5c31)C(=O)NC4	enzyme activity, inhibitor	1 µM	inhibition	0%
CC(C)S(=O)(=O)c1ccc2nccc(Nc3ccc4sc(C5CCCC5)nc4c3)c2c1	enzyme activity, inhibitor	1 µM	activity vs control	96%
